Experimental data: ChEMBL document CHEMBL1926577, “Novel 1,3,4-heterodiazole analogues: synthesis and in-vitro antitumor activity” (2012)

Key:
Format in all cases: functional
[1] = test system: CCRF-CEM; assay: Growth inhibition of human CCRF-CEM cells at 10 uM after 48 hrs by coulter counter method; settings: read-out: GI
In short: (§1)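 NCI 60-cell-line panel, single dose. Compound dissolved first in DMSO, then diluted in phosphate-buffered saline so that every final dilution held under 1% DMSO. Duplicate wells received cells at 6 × 10⁴ cells/ml. Controls held PBS/DMSO at the same dilution. Plates were incubated 48 h at 37 °C under 5% CO₂. Cells were then diluted 10-fold in saline and counted on a Coulter counter, with counts corrected for the dilution. Results are given as percent growth inhibition.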

[2] = test system: HL-60(TB); assay: Growth inhibition of human HL-60(TB) cells at 10 uM after 48 hrs by coulter counter method; settings: HL-60, 48 h, read-out: GI
In short: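 Single-dose screen on the NCI 60-line panel (leukemia subpanel). Compound is dissolved in DMSO and diluted in PBS, with final DMSO below 1%. Duplicate wells hold 6 × 10⁴ cells/ml at 37 °C, 5% CO₂, for 48 h. Cells are counted by Coulter counter after 10-fold saline dilution. Read-out is percent growth versus PBS/DMSO controls, expressed as % growth inhibition.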

[3] = test system: K562; assay: Growth inhibition of human K562 cells at 10 uM after 48 hrs by coulter counter method; settings: K562, 48 h, read-out: GI; in short: as §1
[4] = test system: MOLT-4; assay: Growth inhibition of human MOLT4 cells at 10 uM after 48 hrs by coulter counter method; settings: MOLT-4, 48 h, read-out: GI; in short: as §1
[5] = test system: RPMI-8226; assay: Growth inhibition of human RPMI8226 cells at 10 uM after 48 hrs by coulter counter method; settings: RPMI-8226, 48 h, read-out: GI; in short: as §1
[6] = test system: SR; assay: Growth inhibition of human SR cells at 10 uM after 48 hrs by coulter counter method; settings: read-out: GI; in short: as §1
[7] = test system: A549; assay: Growth inhibition of human A549 cells at 10 uM after 48 hrs by coulter counter method; settings: A549, 48 h, read-out: GI; in short: as §1
[8] = test system: EKVX; assay: Growth inhibition of human EKVX cells at 10 uM after 48 hrs by coulter counter method; settings: read-out: GI; in short: as §1
[9] = test system: NCI-H226; assay: Growth inhibition of human NCI-H226 cells at 10 uM after 48 hrs by coulter counter method; settings: NCI-H226, 48 h, read-out: GI; in short: as §1
[10] = test system: NCI-H23; assay: Growth inhibition of human NCI-H23 cells at 10 uM after 48 hrs by coulter counter method; settings: NCI-H23, 48 h, read-out: GI; in short: as §1
[11] = test system: NCI-H322M; assay: Growth inhibition of human NCI-H322M cells at 10 uM after 48 hrs by coulter counter method; settings: read-out: GI; in short: as §1
[12] = test system: NCI-H522; assay: Growth inhibition of human NCI-H522 cells at 10 uM after 48 hrs by coulter counter method; settings: NCI-H522, 48 h, read-out: GI; in short: as §1
[13] = test system: HCT-116; assay: Growth inhibition of human HCT116 cells at 10 uM after 48 hrs by coulter counter method; settings: HCT-116, 48 h, read-out: GI; in short: as §1
[14] = test system: HCT-15; assay: Growth inhibition of human HCT15 cells at 10 uM after 48 hrs by coulter counter method; settings: HCT-15, 48 h, read-out: GI; in short: as §1
[15] = test system: HT-29; assay: Growth inhibition of human HT-29 cells at 10 uM after 48 hrs by coulter counter method; settings: HT-29, 48 h, read-out: GI; in short: as §1
[16] = test system: KM12; assay: Growth inhibition of human KM12 cells at 10 uM after 48 hrs by coulter counter method; settings: KM12, 48 h, read-out: GI; in short: as §1
[17] = test system: SF-268; assay: Growth inhibition of human SF268 cells at 10 uM after 48 hrs by coulter counter method; settings: SF-268, 48 h, read-out: GI; in short: as §1
[18] = test system: SF-295; assay: Growth inhibition of human SF295 cells at 10 uM after 48 hrs by coulter counter method; settings: SF-295, 48 h, read-out: GI; in short: as §1
[19] = test system: SNB-19; assay: Growth inhibition of human SNB19 cells at 10 uM after 48 hrs by coulter counter method; settings: SNB-19, 48 h, read-out: GI; in short: as §1
[20] = test system: SNB-75; assay: Growth inhibition of human SNB75 cells at 10 uM after 48 hrs by coulter counter method; settings: SNB-75, 48 h, read-out: GI; in short: as §1
[21] = test system: U-251; assay: Growth inhibition of human U251 cells at 10 uM after 48 hrs by coulter counter method; settings: U-251, 48 h, read-out: GI; in short: as §1
[22] = test system: LOX IMVI; assay: Growth inhibition of human LOXIMVI cells at 10 uM after 48 hrs by coulter counter method; settings: read-out: GI; in short: as §1
[23] = test system: Malme-3M; assay: Growth inhibition of human MALME-3M cells at 10 uM after 48 hrs by coulter counter method; settings: read-out: GI; in short: as §1
[24] = test system: M14; assay: Growth inhibition of human M14 cells at 10 uM after 48 hrs by coulter counter method; settings: M14, 48 h, read-out: GI; in short: as §1
[25] = test system: MDA-MB-435; assay: Growth inhibition of human MDA-MB-435 cells at 10 uM after 48 hrs by coulter counter method; settings: MDA-MB-435, 48 h, read-out: GI; in short: as §1
[26] = test system: SK-MEL-2; assay: Growth inhibition of human SK-MEL-2 cells at 10 uM after 48 hrs by coulter counter method; settings: SK-MEL-2, 48 h, read-out: GI; in short: as §1
[27] = test system: SK-MEL-28; assay: Growth inhibition of human SK-MEL-28 cells at 10 uM after 48 hrs by coulter counter method; settings: SK-MEL-28, 48 h, read-out: GI; in short: as §1
[28] = test system: SK-MEL-5; assay: Growth inhibition of human SK-MEL-5 cells at 10 uM after 48 hrs by coulter counter method; settings: SK-MEL-5, 48 h, read-out: GI; in short: as §1
[29] = test system: UACC-257; assay: Growth inhibition of human UACC257 cells at 10 uM after 48 hrs by coulter counter method; settings: UACC-257, 48 h, read-out: GI; in short: as §1
[30] = test system: UACC-62; assay: Growth inhibition of human UACC62 cells at 10 uM after 48 hrs by coulter counter method; settings: UACC-62, 48 h, read-out: GI; in short: as §1
[31] = test system: IGROV-1; assay: Growth inhibition of human IGROV1 cells at 10 uM after 48 hrs by coulter counter method; settings: IGROV-1, 48 h, read-out: GI; in short: as §1
[32] = test system: OVCAR-8; assay: Growth inhibition of human OVCAR8 cells at 10 uM after 48 hrs by coulter counter method; settings: OVCAR-8, 48 h, read-out: GI; in short: as §1
[33] = test system: NCI/ADR-RES; assay: Growth inhibition of human NCI/ADR-RES cells at 10 uM after 48 hrs by coulter counter method; settings: read-out: GI; in short: as §1
[34] = test system: 786-0; assay: Growth inhibition of human 786-0 cells at 10 uM after 48 hrs by coulter counter method; settings: 786-0, 48 h, read-out: GI; in short: as §1
[35] = test system: A498; assay: Growth inhibition of human A498 cells at 10 uM after 48 hrs by coulter counter method; settings: A498, 48 h, read-out: GI; in short: as §1
[36] = test system: ACHN; assay: Growth inhibition of human ACHN cells at 10 uM after 48 hrs by coulter counter method; settings: read-out: GI; in short: as §1
[37] = test system: CAKI-1; assay: Growth inhibition of human Caki1 cells at 10 uM after 48 hrs by coulter counter method; settings: CAKI-1, 48 h, read-out: GI; in short: as §1
[38] = test system: SN12C; assay: Growth inhibition of human SN12C cells at 10 uM after 48 hrs by coulter counter method; settings: read-out: GI; in short: as §1
[39] = test system: TK-10; assay: Growth inhibition of human TK10 cells at 10 uM after 48 hrs by coulter counter method; settings: TK-10, 48 h, read-out: GI; in short: as §1
[40] = test system: UO-31; assay: Growth inhibition of human UO31 cells at 10 uM after 48 hrs by coulter counter method; settings: UO-31, 48 h, read-out: GI; in short: as §1
[41] = test system: PC-3; assay: Growth inhibition of human PC3 cells at 10 uM after 48 hrs by coulter counter method; settings: PC-3, 48 h, read-out: GI; in short: as §1
[42] = test system: MCF7; assay: Growth inhibition of human MCF7 cells at 10 uM after 48 hrs by coulter counter method; settings: MCF7, 48 h, read-out: GI; in short: as §1
[43] = test system: BT-549; assay: Growth inhibition of human BT549 cells at 10 uM after 48 hrs by coulter counter method; settings: BT-549, 48 h, read-out: GI; in short: as §1
[44] = test system: T47D; assay: Growth inhibition of human T47D cells at 10 uM after 48 hrs by coulter counter method; settings: read-out: GI; in short: as §1
[45] = test system: MDA-MB-468; assay: Growth inhibition of human MDA-MB-468 cells at 10 uM after 48 hrs by coulter counter method; settings: MDA-MB-468, 48 h, read-out: GI; in short: as §1

Compound: O=C1N=C2SC(c3ccccc3)=NN2C1=O
- inhibition of growth at 10 µM [1]: < 10%
- inhibition of growth at 10 µM [2]: < 10%
- inhibition of growth at 10 µM [3]: < 10%
- inhibition of growth at 10 µM [4]: < 10%
- inhibition of growth at 10 µM [5]: 12.6%
- inhibition of growth at 10 µM [6]: < 10%
- inhibition of growth at 10 µM [7]: < 10%
- inhibition of growth at 10 µM [8]: < 10%
- inhibition of growth at 10 µM [9]: < 10%
- inhibition of growth at 10 µM [10]: < 10%
- inhibition of growth at 10 µM [11]: 10.8%
- inhibition of growth at 10 µM [12]: 12.4%
- inhibition of growth at 10 µM [13]: < 10%
- inhibition of growth at 10 µM [14]: < 10%
- inhibition of growth at 10 µM [15]: < 10%
- inhibition of growth at 10 µM [16]: < 10%
- inhibition of growth at 10 µM [17]: < 10%
- inhibition of growth at 10 µM [18]: < 10%
- inhibition of growth at 10 µM [19]: < 10%
- inhibition of growth at 10 µM [20]: < 10%
- inhibition of growth at 10 µM [21]: < 10%
- inhibition of growth at 10 µM [22]: < 10%
- inhibition of growth at 10 µM [23]: < 10%
- inhibition of growth at 10 µM [24]: < 10%
- inhibition of growth at 10 µM [25]: < 10%
- inhibition of growth at 10 µM [26]: < 10%
- inhibition of growth at 10 µM [27]: < 10%
- inhibition of growth at 10 µM [28]: < 10%
- inhibition of growth at 10 µM [29]: 15.5%
- inhibition of growth at 10 µM [30]: < 10%
- inhibition of growth at 10 µM [31]: < 10%
- inhibition of growth at 10 µM [32]: < 10%
- inhibition of growth at 10 µM [33]: < 10%
- inhibition of growth at 10 µM [34]: < 10%
- inhibition of growth at 10 µM [35]: < 10%
- inhibition of growth at 10 µM [36]: < 10%
- inhibition of growth at 10 µM [37]: < 10%
- inhibition of growth at 10 µM [38]: < 10%
- inhibition of growth at 10 µM [39]: < 10%
- inhibition of growth at 10 µM [40]: 25.7%
- inhibition of growth at 10 µM [41]: 10.7%
- inhibition of growth at 10 µM [42]: < 10%
- inhibition of growth at 10 µM [43]: < 10%
- inhibition of growth at 10 µM [44]: < 10%
- inhibition of growth at 10 µM [45]: < 10%
